# Activity calls are given as the source filed them. The rule behind the calls is not given here.
# How the values were obtained:
# RAW264.7 [1] = assay: Induction of ROS generation in mouse RAW264.7 cells at 5 uM after 24 hrs by H2DCFDA probe based fluorescence assay; assay type: functional, cell-based
# Procedure, shortened: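 Adhered RAW 264.7 macrophages (2 h, 37 °C, 5% CO2) exposed to compounds at 5 μM without LPS for 24 h, compared with untreated cells. 2,7-Dichlorodihydrofluorescein diacetate added (final 10 μM) for an additional 10 min at 37 °C. Dichlorofluorescein fluorescence measured at λex/λem 485/518 nm. At least triplicate.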
# RAW264.7 [2] = assay: Cytotoxicity against mouse RAW264.7 cells assessed as reduction in cell viability after 24 hrs by MTS assay; assay type: functional, cell-based; conditions: RAW264.7, 24 h
# Procedure, shortened: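 RAW 264.7 murine macrophages (DMEM, 10% FBS, 37 °C, 5% CO2) seeded 6 × 10^3 cells/well and cultured 2 h. Medium then replaced with compound-containing medium (1.25−10.0 μM range), 24 h exposure. MTS reagent added, formazan read 2 h later at 492 nm with 690 nm background. IC50 reported; at least triplicate, mean ± SD.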
# RAW264.7 [3] = assay: Immunomodulatory activity in mouse RAW264.7 cells assessed as inhibition of LPS-induced ROS level at 5 uM after 24 hrs by H2DCFDA probe based fluorescence assay relative to control; assay type: functional; conditions: RAW264.7, 24 h
# Procedure, shortened: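 RAW 264.7 macrophages allowed to adhere 2 h at 37 °C, 5% CO2, then given compounds (5 μM) co-incubated with E. coli serotype 055:B5 LPS (1.0 μg/mL) for 24 h. DCFH-DA then added (final 10 μM) for 10 min at 37 °C. Fluorescence read at 485/518 nm; % reduction of LPS-induced ROS. At least triplicate, mean ± SD.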
SMILES,Activity (RAW264.7 [1]),IC50 (RAW264.7 [2]) [µM],inhibition at 5 µM (RAW264.7 [3]) [%]
CC(=O)[C@H]1CC[C@H]2[C@@H]3C[C@H](O[C@@H]4O[C@H](C)[C@@H](O)[C@H](O[C@@H]5OC[C@@H](O[C@@H]6O[C@H](CO)[C@H](O)[C@H](O)[C@H]6O[C@@H]6O[C@H](C)[C@H](O)[C@H](O)[C@H]6O)[C@H](O)[C@H]5O[C@@H]5O[C@H](C)[C@@H](O)[C@H](O)[C@H]5O)[C@H]4O)[C@H]4C[C@@H](OS(=O)(=O)O)CC[C@]4(C)C3=CC[C@]12C,inactive,1.25 to 10,
CC(=O)[C@H]1CC[C@H]2[C@@H]3C[C@H](O[C@@H]4O[C@H](C)[C@@H](O)[C@H](O[C@@H]5OC[C@@H](O[C@@H]6O[C@H](C)[C@@H](O)[C@H](O)[C@H]6O[C@@H]6O[C@H](C)[C@H](O)[C@H](O)[C@H]6O)[C@H](O)[C@H]5O[C@@H]5O[C@H](C)[C@@H](O)[C@H](O)[C@H]5O)[C@H]4O)[C@H]4C[C@@H](OS(=O)(=O)O)CC[C@]4(C)C3=CC[C@]12C,inactive,1.25 to 10,
CC(C)CC(=O)C[C@](C)(O)[C@H]1CC[C@H]2[C@@H]3C[C@H](O[C@@H]4O[C@H](C)[C@@H](O)[C@H](O[C@@H]5OC[C@@H](O[C@@H]6O[C@H](CO)[C@H](O)[C@H](O)[C@H]6O[C@@H]6O[C@H](C)[C@H](O)[C@H](O)[C@H]6O)[C@H](O)[C@H]5O[C@@H]5O[C@H](C)[C@@H](O)[C@H](O)[C@H]5O)[C@H]4O)[C@H]4C[C@@H](OS(=O)(=O)O)CC[C@]4(C)C3=CC[C@@]21C,inactive,7,
CC(C)C(C)[C@H](O)[C@@H]1O[C@H]2C[C@H]3[C@@H]4C[C@H](O[C@@H]5O[C@H](C)[C@@H](O)[C@H](O[C@@H]6O[C@H](C)[C@@H](O[C@@H]7O[C@H](CO)[C@@H](O)[C@H](O)[C@H]7O[C@@H]7O[C@H](C)[C@H](O)[C@H](O)[C@H]7O)[C@H](O)[C@H]6O[C@@H]6O[C@H](C)[C@@H](O)[C@H](O)[C@H]6O)[C@H]5O)[C@H]5C[C@@H](OS(=O)(=O)O)CC[C@]5(C)C4=CC[C@]3(C)[C@H]2[C@@]1(C)O (stereo partly specified),inactive,1.25 to 10,
CC(C)CC[C@H](O)[C@](C)(O)[C@H]1CC[C@H]2[C@@H]3C[C@H](O[C@@H]4O[C@H](C)[C@@H](O)[C@H](O[C@@H]5OC[C@@H](O[C@@H]6O[C@H](C)[C@@H](O)[C@H](O)[C@H]6O[C@@H]6O[C@H](C)[C@H](O)[C@H](O)[C@H]6O)[C@H](O)[C@H]5O[C@@H]5O[C@H](C)[C@@H](O)[C@H](O)[C@H]5O)[C@H]4O)[C@H]4C[C@@H](OS(=O)(=O)O)CC[C@]4(C)C3=CC[C@]12C,inactive,1.25 to 10,28
CCC(C)[C@H](O)[C@@H]1O[C@H]2C[C@H]3[C@@H]4C[C@H](O[C@@H]5O[C@H](C)[C@@H](O)[C@H](O[C@@H]6O[C@H](C)[C@@H](O[C@@H]7O[C@H](CO)[C@@H](O)[C@H](O)[C@H]7O[C@@H]7O[C@H](C)[C@H](O)[C@H](O)[C@H]7O)[C@H](O)[C@H]6O[C@@H]6O[C@H](C)[C@@H](O)[C@H](O)[C@H]6O)[C@H]5O)[C@H]5C[C@@H](OS(=O)(=O)O)CC[C@]5(C)C4=CC[C@]3(C)[C@H]2[C@@]1(C)O (stereo partly specified),inactive,,40
CC(C)CCC(=O)[C@](C)(O)[C@H]1CC[C@H]2[C@@H]3C[C@H](O[C@@H]4O[C@H](C)[C@@H](O)[C@H](O[C@@H]5OC[C@@H](O[C@@H]6O[C@H](C)[C@@H](O)[C@H](O)[C@H]6O[C@@H]6O[C@H](C)[C@H](O)[C@H](O)[C@H]6O)[C@H](O)[C@H]5O[C@@H]5O[C@H](C)[C@@H](O)[C@H](O)[C@H]5O)[C@H]4O)[C@H]4C[C@@H](OS(=O)(=O)O)CC[C@]4(C)C3=CC[C@@]21C,inactive,,55
C[C@H]1O[C@@H](O[C@H]2[C@H](O[C@@H]3CO[C@@H](O[C@@H]4[C@@H](O)[C@H](O[C@H]5C[C@@H]6C(=CC[C@@]7(C)[C@H]6CC[C@@H]7[C@@](C)(O)C(=O)/C=C/C(C)(C)O)[C@@]6(C)CC[C@H](OS(=O)(=O)O)C[C@H]56)O[C@H](C)[C@H]4O)[C@H](O[C@@H]4O[C@H](C)[C@@H](O)[C@H](O)[C@H]4O)[C@H]3O)O[C@H](C)[C@@H](O)[C@@H]2O)[C@H](O)[C@@H](O)[C@H]1O,inactive,1.25 to 10,
CC(C)CC(=O)C[C@](C)(O)[C@H]1CC[C@H]2[C@@H]3C[C@H](O[C@@H]4O[C@H](C)[C@@H](O)[C@H](O[C@@H]5OC[C@@H](O[C@@H]6O[C@H](CO)[C@@H](O)[C@H](O)[C@H]6O[C@@H]6O[C@H](C)[C@H](O)[C@H](O)[C@H]6O)[C@H](O)[C@H]5O[C@@H]5O[C@H](C)[C@@H](O)[C@H](O)[C@H]5O)[C@H]4O)[C@H]4C[C@@H](OS(=O)(=O)O)CC[C@]4(C)C3=CC[C@@]21C,inactive,,
CC(C)=CC[C@H](O)[C@](C)(O)[C@H]1CC[C@H]2[C@@H]3C[C@H](O[C@@H]4O[C@H](C)[C@@H](O)[C@H](O[C@@H]5OC[C@@H](O[C@@H]6O[C@H](C)[C@@H](O)[C@H](O)[C@H]6O[C@@H]6O[C@H](C)[C@H](O)[C@H](O)[C@H]6O)[C@H](O)[C@H]5O[C@@H]5O[C@H](C)[C@@H](O)[C@H](O)[C@H]5O)[C@H]4O)[C@H]4C[C@@H](OS(=O)(=O)O)CC[C@]4(C)C3=CC[C@]12C,inactive,,
CC(C)[C@H](C)[C@@H]1O[C@H]1[C@](C)(O)[C@H]1[C@@H](O)C[C@H]2[C@@H]3C[C@H](O[C@@H]4O[C@H](C)[C@@H](O)[C@H](O[C@@H]5O[C@H](C)[C@@H](O[C@@H]6O[C@H](CO)[C@@H](O)[C@H](O)[C@H]6O[C@@H]6O[C@H](C)[C@H](O)[C@H](O)[C@H]6O)[C@H](O)[C@H]5O[C@@H]5O[C@H](C)[C@@H](O)[C@H](O)[C@H]5O)[C@H]4O)[C@H]4C[C@@H](OS(=O)(=O)O)CC[C@]4(C)C3=CC[C@]12C,inactive,6.4,

# From ChEMBL document CHEMBL4130468, “Furostane Series Asterosaponins and Other Unusual Steroid Oligoglycosides from the Tropical Starfish Pentaceraster regulus” (J Nat Prod, 2017)
